Only a selection was taken, and hits are over-represented in it overall.
CHOP inh = inhibitors of CHOP induction in ER stress response | 220,000 compounds, 3.8% hits | inhibition, % at 10 µM | CHO-K1 CHOP-promoter luciferase, tunicamycin-induced, 15-18 h;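 active = compounds that reduced the stress-induced luciferase reporter signal by more than about 70% of percent inhibition, limit read from the data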;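 note: 0% = tunicamycin plus vehicle and 100% = wells without tunicamycin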
UPR CHOP act = activators of apoptotic arm of unfolded protein response (CHOP); CHO-CHOP luciferase reporter, UPR activation, luminescence; percent of tunicamycin response over DMSO baseline; activation, % at 10 µM; 330,000 compounds, 0.34% hits;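 active = at 10 µM dose, activation of 40% or more, normalized to positive control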;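 note: 100% = tunicamycin at 10 µg/mL and 0% = DMSO alone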
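Assay system: CHO-CHOP cells, stable luciferase reporter of PERK-eIF2a-CHOP signalling / Buffer or medium: F12 plus 10% serum / Compound dosing: one dose, 10 µM in 0.5% DMSO / Times: 6 h compound treatment, 37 °C / Technique: luciferase luminescence / Read-out: % reporter activation, DMSO baseline versus tunicamycin full activation / Benchmarks: tunicamycin and DMSO controls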
Dynein cargo inh = dynein cargo transport inhibition. 3617.4 mouse cells, GR-EGFP nuclear translocation imaging; test concentration mostly 20 µM; stimulated with dexamethasone, 1 µM; hits give low values. z-score, hits read low. 220,000 compounds, 0.47% hits. AID 1381;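 active = plate z-score of nuclear minus cytoplasmic receptor signal below a set negative limit, without overly bright fluorescence or cell loss, cut at about -3.5 in these data, passing the limit was not always enough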;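 note: z-score of nuclear minus cytoplasmic ring GR-EGFP intensity difference per well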
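Buffer or medium: tet-free, stripped-serum medium; reagent: dexamethasone at 1.0 µM final, 30 min; incubation: 48 h induction, 1 h compound, 30 min dex at 37 °C; measured by: formaldehyde fixation, Hoechst nuclear stain, 10x automated fluorescence imaging; read-out: nuclear-to-cytoplasmic GR-EGFP distribution per well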
T cruzi inh = blocks replication of Trypanosoma cruzi | 300,000 compounds, 1.4% hits | inhibition, % (no concentration beside the values) | T. cruzi beta-gal in NIH3T3, luminescence, 90 h;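 active = mean inhibition across valid replicates above about 55%, limit read from the data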;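 note: signal also drops with host cell toxicity which is not excluded here; 0% = plate median of DMSO wells and 100% = zero luminescence signal; higher percent means less beta-gal luminescence so fewer parasites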
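compound dosing = single 50 nL compound addition per well in DMSO | material = NIH/3T3 host cells with β-galactosidase reporter T. cruzi | input = 5,000 host fibroblasts per well | timing = ≥90 h infection period, 3 h prior cell attachment | read-out basis = percent inhibition of parasite-derived β-gal signal | detection = GalScreen β-gal luminescence, detergent lysis, 60 min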
Lmaj promast = inhibitors of Leishmania major promastigote growth; inhibition, % at 10 µM; 200,000 compounds, 9% hits; AID 1063; Leishmania major promastigotes, resazurin fluorescence viability; in the data active = inhibition above about 50%;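 note: promastigotes grown with compound for 44 hours at 28 °C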
XBP1 UPR activ = activators of adaptive arm of unfolded protein response (XBP1); CHO-XBP1 luciferase reporter, IRE1-XBP1 UPR activation, luminescence; percent of tunicamycin response, DMSO as zero; activation, % at 20 µM; 330,000 compounds, 0.33% hits;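 active = versus positive control, 20 µM dose yields 30% or more activation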;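 note: 100% = tunicamycin at 10 µg/mL and 0% = DMSO only wells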
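assay system = CHO-XBP1 luciferase reporter cells | amount = 1000 cells/well | buffer or medium = F12 plus 10% FBS | compound dosing = single point, 20 µM final compound, 1% DMSO | incubation = 16-18 h cell attachment at 37 °C, then 6 h compound exposure | detection = Steady-Glo luminescence read | controls = tunicamycin 10 µg/mL and vehicle-only wells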
* hit, by the source's call; . = not tested or not shown.

SMILES	CHOP inh	UPR CHOP act	Dynein cargo inh	T cruzi inh	Lmaj promast	XBP1 UPR activ
COc1c(Cl)cc(Cl)cc1C(=O)Nc1ccc(NC(=O)c2cccs2)cc1	50	0	0.93	58*	0	-3
CC(=O)c1ccc(CC2SC(N)=NC2=O)cc1 (configuration not stated)	.	1	.	3	.	-1
Cc1cc(C)c(S(=O)(=O)NCCc2ccccc2)c(C)c1	55	-2	1.1	10	-4	-2
CN(CCOc1ccccc1)CC(O)COCc1ccccc1F (configuration not stated)	.	-2	.	55*	.	-6
Oc1c(C(Nc2nccs2)c2ccc(C(F)(F)F)cc2)ccc2cccnc12 (configuration not stated)	41	.	0.55	52	100*	.
COc1ccc2[nH]c3c(c2c1)CCN1C(=O)N([C@@H](C)C(=O)NCc2ccc(C)cc2)C(=O)[C@]31C	.	1	.	-7	.	-6
Cc1ccc(N=c2c([N+](=O)[O-])nn(-c3ccc(Cl)cc3)n2O)cc1C	44	0	-1.3	59*	27	-1
CCOc1ccc(S(=O)(=O)Nc2cccc(C(=O)NCC3CCCO3)c2)cc1 (configuration not stated)	.	0	.	-2	.	-1
CCN1CCN(S(=O)(=O)c2ccc(Cl)c(C(=O)N(C)Cc3ccc(Cl)cc3Cl)c2)CC1	.	1	.	-10	.	-7
CC(C)Cn1c(/C=C/c2ccccc2)nc2ccccc21	48	5	-0.14	-2	46	6
O=C(c1ccc([N+](=O)[O-])cc1)N1CCSC1c1ccccc1 (configuration not stated)	-3	-1	-0.87	-14	4	-2
Cc1ccc(NC(=S)Nc2ccc(OC(F)F)c(Cl)c2)cc1Cl	91*	.	-0.32	13	7	.
Cc1ccc(NC(=O)CN2C(=O)C(=O)N(C3CCCC3)C2=O)c(Cl)c1	.	-1	.	.	.	0
CCNCc1cc(Br)c(OCC(=O)Nc2ccccc2)c(OC)c1	8	7	-0.58	10	101*	0
Cc1nnc(SCC(=O)NC(=O)Nc2ccc3c(c2)OCCO3)s1	0	0	0.49	-11	8	-3
O=[N+]([O-])c1nn(-c2ccc3c(c2)OCCO3)n(O)c1=NC1CCCCCC1	77*	0	-0.047	59*	87*	-2
O=C1c2cccnc2C(=O)N1Cc1ccc(S(=O)(=O)N2CCOc3ccccc32)cc1	.	0	.	12	.	-9
O=C(CN1C(=O)COc2ccccc21)N(Cc1cccnc1)Cc1cccc(F)c1	4	-1	-0.6	71*	95*	-2
COc1cccc(-c2nc(N3CCN(C)CC3)c3ccccc3n2)c1O	-23	5	1.6	55*	.	2
O=C1c2cccc3c(N4CCCCC4)ccc(c23)C(=O)N1c1cccc(O)c1	72*	3	1.7	31	40	-3
COC(=O)c1cc(S(=O)(=O)N2CCN(c3cccc(Cl)c3)CC2)c[nH]1	.	1	.	6	.	-5
Cc1ccc(CC(=O)NC2CCN(Cc3ccccc3)CC2)cc1	.	4	.	34	.	-6
O=[N+]([O-])c1ccc2c(c1)nc(CO)n2Cc1ccccc1	.	1	.	-13	.	-4
O=C(NCCc1c[nH]c2ccccc12)C(=O)NCC(c1ccco1)N1CCN(c2ccccc2)CC1 (configuration not stated)	42	1	-0.38	4	89*	-2
O=C(COC(=O)/C=C/c1cccc(F)c1)Nc1ccc(Cl)cn1	73*	1	-0.37	-14	-3	1
SMILES	CHOP inh	UPR CHOP act	Dynein cargo inh	T cruzi inh	Lmaj promast	XBP1 UPR activ
CS(=O)(=O)c1cccc(NC(=O)c2ccc(Cl)c(Cl)c2)c1	-11	2	-0.025	58*	8	3
Cn1c(=O)c(=O)n(C)c2cc(N3CCCCC3)c(NS(=O)(=O)c3ccc([N+](=O)[O-])cc3)cc21	.	1	.	14	.	-1
CC(C)c1ccc(S(=O)(=O)c2nnn3c2nc(N2CCCCC2)c2ccccc23)cc1	3	0	0.3	44	29	3
Cc1ccc(CN2CCN(C/C(Cl)=C/c3ccccc3)CC2CCO)o1 (configuration not stated)	11	0	0.4	7	78*	-1
COC(=O)c1ccc(Oc2nc(Nc3ccc(C)c(C)c3)nc(N(C)C)n2)cc1	54	-3	-0.67	22	74*	7
COCCNC(=S)N(CCc1c(C)[nH]c2ccc(Cl)cc12)Cc1cccs1	30	0	-0.35	52	53*	-2
NCCCCCc1nnc(SCC(=O)Nc2cccc(Cl)c2)o1	9	-1	-0.21	-18	36	-3
COc1cc(CNCc2cccs2)ccc1OCC(=O)NC(C)(C)C	33	-1	0.23	12	89*	0
C=CCOC(=O)N1CCN(c2cccc(C(F)(F)F)c2)CC1	81*	-2	-0.98	11	-2	2
Cc1ccc(NCC(=O)N/N=C/c2cccc(Br)c2)cc1	4	0	0.36	-4	-3	6
CCCn1c(/C=N/Nc2nc3ccccc3[nH]2)nc2ccccc21	45	.	-0.67	.	100*	.
CCN(CC(=O)NC(C)(C)C)C(=O)c1ccccc1SCC(=O)NC1CCCCCCC1	.	2	.	18	.	-5
CCSc1nc(C)cc(C)c1S(=O)(=O)c1ccccc1C	71*	1	0.085	25	88*	-5
Cc1cc(C(=O)OCC(=O)N2CCc3ccccc32)c(C)o1	82*	6	-0.2	-19	-8	6
COc1ccc(N2CCN(C(=S)NC(C)c3ccccc3)CC2)cc1 (configuration not stated)	15	1	-0.39	-9	-3	-5
CC(=O)c1c(C)[nH]c(C(=O)COC(=O)c2c(-c3ccccc3)noc2C)c1C	.	0	.	.	.	-1
Cn1c(O)c(N=NC(=O)Cn2ccc(C(F)(F)F)n2)c2ccccc21	22	0	-0.36	-1	58*	0
Cc1ccc2c(c1)-n1c(nc3ccccc3c1=O)C(Cc1ccccc1)NC2=O (configuration not stated)	.	3	.	.	.	-2
Cc1sc2ncnc(Sc3ccccc3C(=O)O)c2c1C	5	4	0.09	-3	0	0
COc1ccc(NC(=O)CN(C)C(=O)Cn2cnc3c2c(=O)n(C)c(=O)n3C)cc1	.	2	.	-6	.	0
CCOC(=O)c1cc2cc(OCc3ccccc3)ccc2nc1C	.	0	.	25	.	5
